# Most compounds without a hit are left out; they make up all but 4.4% or so of the library.
# AI-2 QS mod – modulates the Vibrio harveyi AI-2 quorum sensing system; hit rate 0.4% among 300,000; activity change, % at 7.5 µM; Vibrio harveyi JMH597 AI-2 luminescence/OD600 ratio, 9 h; active compounds read low; strain lacks LuxN and CqsS sensors; 0 = neutral-control median; in the data active = activity change below about -75%, passing the limit was not always enough;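 note: luminescence divided by OD600 gain over 9 h not by final OD600 alone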
# Tb MetRS inh – Trypanosoma brucei MetRS inhibition. inhibition, % at 11.9 µM. hit rate 0.4% among 360,000. AID 624268. purified T. brucei MetRS, ATP depletion, Kinase-Glo luminescence;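 active = inhibition above a per-plate cutoff of the control wells' mean inhibition plus 3 SD, cut at about 5.5% in these data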;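 note: 0% = DMSO wells median and 100% = median of wells with control inhibitor compound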
#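 Material: T. brucei methionyl-tRNA synthetase, purified; reagent: substrates ATP, L-methionine and bulk Escherichia coli tRNA; dosing: 11.9 µM single point; timing: 15 min plus 2 h at 25 °C; detection: luminescence of leftover ATP; evaluation: % inhibition; control set: DMSO-only wells as low control; replicates: singlicate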
# HTR2A ag – mouse HTR2A agonism via beta-arrestin recruitment; P35363; CHO-K1 mHTR2A beta-arrestin complementation, luminescence; percent of 30 µM serotonin response; activation, % at 7.6 µM; hit rate 0.66% among 360,000;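 active = activation above a run cutoff, the mean activation of all tested compounds plus 3 SD, cut at about 14% in these data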;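 note: 0% = plate median of compound wells and 100% = 30 µM serotonin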
# MsrA inhibitor – inhibitors of bovine MsrA; AID 651718; hit rate 0.75% among 360,000; purified bovine MsrA, absorbance read-out; inhibition, % at 15.5 µM;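 note: 0% = vehicle wells with enzyme and 100% = reference inhibitor wells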
# bovine MsrA act – bovine methionine sulfoxide reductase A activation | purified bovine MsrA, absorbance read-out | hit rate 0.3% among 360,000 | activation, % at 10.6 µM; in the data active = activation above about 7.5%;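 note: 0% = vehicle and 100% = reference activator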
# AHR activator – activators of human aryl hydrocarbon receptor. activation, % at 5 µM. AHR-responsive luciferase reporter cells, luminescence. hit rate 2.5% among 320,000. P35869. AID 2796; in the data active = activation above about 47%;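 note: 0% = vehicle wells and 100% = reference agonist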
# Target sequence (P35869 whole entry, looked up): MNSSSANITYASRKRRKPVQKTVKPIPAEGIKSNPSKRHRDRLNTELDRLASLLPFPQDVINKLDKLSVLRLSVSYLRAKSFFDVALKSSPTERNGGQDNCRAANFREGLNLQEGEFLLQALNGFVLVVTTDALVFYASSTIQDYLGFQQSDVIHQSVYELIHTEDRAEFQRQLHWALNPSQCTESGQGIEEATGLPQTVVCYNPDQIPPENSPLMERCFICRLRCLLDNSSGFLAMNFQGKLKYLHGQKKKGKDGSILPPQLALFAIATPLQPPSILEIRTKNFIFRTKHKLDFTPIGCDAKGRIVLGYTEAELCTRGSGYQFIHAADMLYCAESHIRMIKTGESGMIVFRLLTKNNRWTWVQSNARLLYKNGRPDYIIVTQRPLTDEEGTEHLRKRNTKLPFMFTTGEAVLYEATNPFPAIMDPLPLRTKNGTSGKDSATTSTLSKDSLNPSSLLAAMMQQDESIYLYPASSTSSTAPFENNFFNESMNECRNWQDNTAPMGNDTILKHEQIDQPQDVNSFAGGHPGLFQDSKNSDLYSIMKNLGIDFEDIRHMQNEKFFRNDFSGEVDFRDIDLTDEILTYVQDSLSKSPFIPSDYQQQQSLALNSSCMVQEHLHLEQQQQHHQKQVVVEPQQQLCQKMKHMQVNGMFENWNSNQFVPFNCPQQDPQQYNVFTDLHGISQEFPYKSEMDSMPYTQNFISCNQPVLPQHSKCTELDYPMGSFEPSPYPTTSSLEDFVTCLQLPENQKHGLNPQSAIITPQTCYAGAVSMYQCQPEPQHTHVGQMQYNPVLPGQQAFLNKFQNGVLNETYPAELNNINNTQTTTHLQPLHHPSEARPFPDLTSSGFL
# MsrA conf – bovine MsrA inhibition, confirmed | inhibition, % at 15.5 µM | shares compounds with MsrA inhibitor | hit rate 41% among 2,300 | purified bovine MsrA, absorbance read-out;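 note: coupled to thioredoxin reductase with NADPH and selenocystamine and DMSO as substrate; 0% = vehicle only and 100% = full effect of reference inhibitor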
# * = called active by the depositor; ? = inconclusive; · = not tested or not shown. Cut-off read from the data, not from the text of the source, unless noted: active = inhibition above about 4.5%; inactive = the rest.
SMILES,AI-2 QS mod,Tb MetRS inh,HTR2A ag,MsrA inhibitor,bovine MsrA act,AHR activator,MsrA conf
O=C(O)c1ccccc1C(=O)Nc1ccc(Nc2ccc([N+](=O)[O-])cc2[N+](=O)[O-])cc1,37,-1,3,5.1*,-13,1,3
O=C(COC(=O)Cc1ccc(S(=O)(=O)N2CCOCC2)s1)Nc1ccc(F)cc1F,·,1,-1,1,-3,-1,·
O=C(NCCCN1CCOCC1)c1cc(-c2ccc3c(c2)OCO3)nc2ccccc12,5,0,-1,2,0,42,·
COc1cccc(/C=C2\SC(N3CCC(C)CC3)=NC2=O)c1OC,27,-1,-3,5.9*,-4,6,4
CC(=O)Nc1c(-c2cc(=O)oc3cc(C)ccc23)oc2ccccc12,33,0,-1,4.9*,0,·,3
CCCN(CCC)C1=CC(=[N+]2CCCC2)CC(C)(C)C1,6,-1,4,5.1*,-9,1,4
C=CCc1c(C)nc(C)nc1N/N=C/c1ccc([N+](=O)[O-])cc1,3,0,0,7.0*,-4,78*,5
CC(C)c1[nH]nc2c1C(c1ccccc1)N(Cc1ccccc1)C2=O (centres undefined),·,·,·,2,·,·,·
O=C(N/N=C/c1ccc2c(c1)OCO2)c1cccs1,19,-1,4,6.1*,-10,97*,5
O=C(CN1CCN(c2ccc(F)cc2)CC1)Nc1ccccc1C(=O)NCCc1ccccc1,·,0,1,0,-1,25,·
Fc1cc(F)c2nc(Nc3nc4cc5c(cc4s3)OCO5)sc2c1,20,-1,4,-1,-6,38,·
C(=C\c1ccccc1)/C=N/Nc1nc(N2CCOCC2)nc(N2CCOCC2)n1,18,0,-5,7.5*,-3,0,6.8*
CC(=O)O[C@@H]1C=C[C@@H](C#Cc2ccc(C(C)(C)C)cc2)O[C@@H]1COC(=O)NCc1ccccc1,·,·,·,1,·,·,·
COc1cc(/C=N/NC(=O)c2ccc(-n3cccc3)cc2)ccc1O,46,0,-5,5.9*,-5,23,4.8*
O=c1c(Cl)c(N2CCOCC2)cnn1-c1nc2ccccc2[nH]1,25,0,-1,4.8*,-4,1,3
COc1cc(/C=N/N=C2/NC(=O)C(CC(=O)O)S2)ccc1OCc1ccc(Cl)cc1 (centres undefined),4,1,2,5.3*,-7,0,6.0*
CN(CC(=O)Nc1ccc(Cl)c(Cl)c1)C(=O)CNC(=O)Cc1ccccc1,·,0,-2,0,-3,0,·
Oc1oc(-c2ccccc2)nc1C=NCc1ccncc1,12,0,2,5.9*,-1,70*,5
CN(c1cccnc1)c1ccc(NC(=O)Cc2c[nH]c3ccccc23)cc1-c1ccc(C(C)(C)C)cc1,·,·,·,1,·,·,·
CCc1ccc(C(=O)NNC(=S)Nc2ccc(S(N)(=O)=O)cc2)s1,51,0,-6,4.9*,2,4,2
O=C1OC(c2ccco2)=N/C1=C\c1ccc(-c2cccc(C(F)(F)F)c2)o1,19,0,5,5.6*,-2,5,2
COC(=O)C(Cc1ccccc1)NC(=O)CNC(=O)c1sc2ccccc2c1Cl (centres undefined),26,-1,-2,0,1,3,·
Cc1cc(C(F)(F)F)nc(-n2cc(-c3cccc(N)c3)nn2)n1,24,-1,1,1,-3,8,·
CC(=O)Nc1ccc(/C=N/NC(=O)c2cccc(S(=O)(=O)N3CCOCC3)c2)cc1,23,-1,5,6.2*,-4,1,3
CCOc1cc(/C=N/NC(=O)c2ccc3c(c2)OCCO3)cc(Br)c1O,23,0,-4,6.0*,-4,3,6.9*
SMILES,AI-2 QS mod,Tb MetRS inh,HTR2A ag,MsrA inhibitor,bovine MsrA act,AHR activator,MsrA conf
CC(C)(C)OC(=O)N1CCC[C@@H]1C(=O)NCc1ccccc1,·,·,·,0,·,·,·
COc1cc(/C=C/c2nc3ccccc3c(=O)[nH]2)ccc1O,·,0,-2,7.0*,-3,·,4
CC(=O)NC(=S)NNC(=O)CCc1ccccc1,?,-1,3,1,-5,0,·
CN(C(=O)c1ccc(=O)n(Cc2ccc(Cl)cc2)c1)c1ccccc1,10,0,-1,-1,-2,-2,·
O=C(Cn1nc2ccccc2n1)N/N=C/c1cc([N+](=O)[O-])ccc1O,-86*,0,-14,4.7*,-4,2,4
CS/C(=C/[N+](=O)[O-])Nc1cccc2c1C(C)CC2(C)C (centres undefined),33,0,6,23*,-4,1,20*
CN1CCN(CC(=O)Nc2cc(N3CCOCC3)ccc2[N+](=O)[O-])CC1,5,0,-6,4.8*,-3,5,0
COc1cc(-c2nc3ccccn3c2/N=C/c2cc(OC)c(O)cc2Cl)ccc1O,26,0,1,4.7*,-5,18,3
O=C1NCCN1C(=O)c1cccc(Cl)c1,·,-1,6,12*,0,-1,9.9*
NC(CSS(=O)(=O)O)=NCCC12CC3CC(CC(O)(C3)C1)C2,-5,0,6,7.5*,-7,1,4
COC(=O)C1=C(C)N(Cc2ccccc2C(F)(F)F)C(=NCc2cc(OC)c(OC)c(OC)c2)NC1c1ccccc1 (centres undefined),·,·,·,-2,·,·,·
Cc1ccc(NC(=O)CSc2nc3ccc(Nc4nc(N5CCOCC5)nc(N5CCOCC5)n4)cc3s2)cc1,15,0,10,0,-5,·,·
Cc1ccc(C(=O)NCCc2ccccc2)cc1,3,0,0,·,-2,-7,·
O=C(O)c1cn(-c2ccccc2)nc1-c1ccc(F)cc1,21,1,14,-1,-4,3,·
O=C(O)c1cc(-c2ccc(/C=N/N3C(=O)C4C5C=CC(C6CC56)C4C3=O)o2)ccc1Cl (centres undefined),13,0,-1,5.4*,-4,6,7.8*
CCOc1cc(/C=N/Nc2ncnc(Cl)c2N)ccc1O,3,0,-3,4.9*,-7,20,6.0*
Cc1cc2nc(-c3ccc(SCC(=O)Nc4ccc5c(c4)OCCO5)nc3)[nH]c2cc1C,24,0,-5,3,-3,16,·
CC(=O)NCc1ccc(S(=O)(=O)N/N=C/c2ccc(N(C)C)cc2)cc1,32,0,8,5.6*,-4,2,3
N#C/C(=N/Nc1ccc(S(=O)(=O)N2CCOCC2)cc1)C(N)=O,25,0,-1,6.6*,-4,0,3
COc1ccccc1NS(=O)(=O)c1cc([N+](=O)[O-])ccc1N/N=C/c1sc(N2CCOCC2)nc1-c1ccccc1,29,0,0,11*,-2,0,7.0*

# Compound activity as filed in PubChem BioAssay.
